Results as given in paper PMC12750163 (Acta Pharmaceutica Sinica. B, 2025).

How the values were obtained:
A549 cells = test: PD-L1 and EVs in A549 cells treated with GW4869; format: cell-based, human; details: 10 μmol/L
Procedure, shortened: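 A549 or LSD1-knockout A549 cells (lentiviral editing, antibiotic selection, PCR/sequencing check, single-cell cloning) are treated ± 10 μmol/L GW4869. Conditioned medium is spun 3000 × g, 10 min, 4 °C. EVs are precipitated with an equal volume of isolation reagent at 4 °C, pelleted 10,000 × g, 60 min, 4 °C, and PBS-washed. Characterisation by TEM/NTA. PD-L1, ALIX, TSG101 and CD9 are detected by western blot from equal cell numbers.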

LLC tumor-bearing mice = test: In vivo biodistribution; set-up: species or system mouse; details: i.v., over time
Procedure, shortened: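 Cy5.5-loaded liposomes stand in for drug and anti-PD1. Free Cy5.5 or Cy5.5-nanoparticles (3 mg/kg Cy5.5 equivalent) are injected via the tail vein into LLC tumour-bearing nude mice. Mice are imaged under anaesthesia at 2, 4, 6, 8, 12 and 24 h (λex/λem 680/704 nm). Mean tumour ROI fluorescence is quantified. Organs and tumours are imaged ex vivo at 24 h.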

Compound | levels of EVs and EVs-PD-L1 (A549 cells; A549 cells) | membrane PD-L1 and total PD-L1 (A549 cells; A549 cells) | membrane PD-L1 (A549 cells; LSD1-knockout A549 cells) | accumulation at the tumor site compared with Cy5.5-FPNs (LLC tumor-bearing mice)
O=C(/C=C/c1ccc(/C=C/C(=O)Nc2ccc(C3=NCCN3)cc2)cc1)Nc1ccc(C2=NCCN2)cc1 [GW4869] | reduced | significant accumulation | induced the accumulation | –
Cy5.5 | – | – | – | much lower
